In brackets after ≈: the same amount, converted by molar mass.
How the values were obtained:
Intestine = test: Prodrug conversion in rat intestinal microsomes assessed as half life
Plasma [1] = test: Prodrug conversion in human plasma assessed as half life
[2] = (§1) AUC in rat plasma at 10 mg/kg, po using 10.6% PEG400, 5.4% Cremophor EL, 2.6% Labrasol, 1.4% Capmul MCM in water (80%) vehicle; type: ADME, organism-based; design: dose 10 mg/kg, route oral; conditions: plasma
Procedure, shortened: (§2)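 Fasted rats were given a single 10 mg/kg oral dose, with n = 3 per dose and route. Plasma was extracted by solid-phase extraction. Analysis used HPLC with diode-array UV (200–400 nm, peak height at best S/N) or LC/MS. Calibration standards were made in blank plasma, with LOQ 7–14 ng/mL. Parameters came from noncompartmental analysis.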

[3] = Prodrug conversion in human intestinal microsomes assessed as half life
Liver microsome [4] = test: Prodrug conversion in human liver microsomes assessed as half life
[5] = (§3) Cmax in rat plasma at 10 mg/kg, po using 10.6% PEG400, 5.4% Cremophor EL, 2.6% Labrasol, 1.4% Capmul MCM in water (80%) vehicle; type: ADME, organism-based; design: dose 10 mg/kg, route oral; conditions: plasma; procedure, shortened: as §2
[6] = Prodrug solubility in solutol; type: ADME
[7] = Dissociation constant, pKa of the compound; type: physicochemical
[8] = Prodrug solubility in capmul; type: ADME
Rattus norvegicus [9] = test: Cmax in rat plasma assessed as (E)-3-(4-(1-(2-(5-chloropyrimidin-2-yl)-3-cyclopentyl-1-methyl-1H-indole-6-carboxamido)cyclobutanecarboxamido)-2-ethoxyphenyl)acrylic acid at 10 mg/kg, po using 10.6% PEG400, 5.4% Cremophor EL, 2.6% Labrasol, 1.4% Capmul MCM in water (80%) vehicle; type: ADME, organism-based; design: dose 10 mg/kg, route oral; conditions: in vivo; procedure, shortened: as §2
Rattus norvegicus [10] = test: AUC in rat plasma assessed as (E)-3-(4-(1-(2-(5-chloropyrimidin-2-yl)-3-cyclopentyl-1-methyl-1H-indole-6-carboxamido)cyclobutanecarboxamido)-2-ethoxyphenyl)acrylic acid at 10 mg/kg, po using 10.6% PEG400, 5.4% Cremophor EL, 2.6% Labrasol, 1.4% Capmul MCM in water (80%) vehicle; type: ADME, organism-based; design: dose 10 mg/kg, route oral; conditions: in vivo; procedure, shortened: as §2
Plasma [11] = test: Prodrug conversion in rat plasma assessed as half life; type: ADME, cell-free
Procedure, shortened: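 Rat plasma (from centrifuged whole blood) was incubated with 2 µM compound at 37 °C. Samples were quenched 1:3 with acetonitrile/methanol 1:1, centrifuged and analysed by HPLC-PDA. Half-life was taken as 0.693/first-order rate of loss of the starting compound.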

Liver microsome [12] = test: Prodrug conversion in rat liver microsomes assessed as half life
[13] = Prodrug conversion in simulated gastric fluid assessed as half life; type: ADME; conditions: simulated gi fluid
Procedure, shortened: (§4)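 Incubations used 2 µM compound at 37 °C in either SGF (0.2% NaCl/HCl, pH 1.2, pepsin 3.2 mg/mL) or SIF (KH2PO4/NaOH, pH 7.5, pancreatin 10 mg/mL). Samples were quenched 1:2 with acetonitrile/methanol 1:1 and analysed by HPLC. t1/2 = 0.693/first-order disappearance rate.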

[14] = Prodrug conversion in simulated intestinal fluid assessed as half life; type: ADME; conditions: simulated gi fluid; procedure, shortened: as §4
[15] = Prodrug solubility in Labrasol; type: ADME
Rattus norvegicus [16] = test: as §1; type: ADME, organism-based; design: dose 10 mg/kg, route oral; conditions: in vivo, BLD = below limit of detection; procedure, shortened: as §2
Rattus norvegicus [17] = test: as §3; type: ADME, organism-based; design: dose 10 mg/kg, route oral; conditions: in vivo, BLD = below limit of detection; procedure, shortened: as §2
Rattus norvegicus [18] = test: AUC in rat plasma assessed as (E)-3-(4-(1-(2-(5-chloropyrimidin-2-yl)-3-cyclopentyl-1-methyl-1H-indole-6-carboxamido)cyclobutanecarboxamido)-2-ethoxyphenyl)acrylic acid at 10 mg/kg, po using 0.5% Methyl cellulose, 0.3% Tween-80, 1% N-methylpyrrolidone in water vehicle; type: ADME, organism-based; design: dose 10 mg/kg, route oral; conditions: in vivo; procedure, shortened: as §2
[19] = Cmax in rat plasma at 10 mg/kg, po using 0.5% Methyl cellulose, 0.3% Tween-80, 1% N-methylpyrrolidone in water vehicle; type: ADME, organism-based; design: dose 10 mg/kg, route oral; conditions: plasma; procedure, shortened: as §2
Rattus norvegicus [20] = test: Cmax in rat plasma assessed as (E)-3-(4-(1-(2-(5-chloropyrimidin-2-yl)-3-cyclopentyl-1-methyl-1H-indole-6-carboxamido)cyclobutanecarboxamido)-2-ethoxyphenyl)acrylic acid at 10 mg/kg, po using 0.5% Methyl cellulose, 0.3% Tween-80, 1% N-methylpyrrolidone in water vehicle; type: ADME, organism-based; design: dose 10 mg/kg, route oral; conditions: in vivo; procedure, shortened: as §2
[21] = AUC in rat plasma at 10 mg/kg, po using 0.5% Methyl cellulose, 0.3% Tween-80, 1% N-methylpyrrolidone in water vehicle; type: ADME, organism-based; design: dose 10 mg/kg, route oral; conditions: plasma; procedure, shortened: as §2
[22] = Solubility of the compound at pH 6.8; type: physicochemical; conditions: buffer

| Compound | t1/2 (Intestine) [h] | t1/2 (Plasma [1]) [h] | AUC [2] [µM·h] | t1/2 [3] [h] | t1/2 (Liver microsome [4]) [h] | Cmax [5] [nM] | solubility [6] [mg/mL] | pKa [7] | solubility [8] [mg/mL] | Cmax (Rattus norvegicus [9]) [nM] | AUC (Rattus norvegicus [10]) [µM·h] | t1/2 (Plasma [11]) [h] | t1/2 (Liver microsome [12]) [h] | t1/2 [13] [h] | t1/2 [14] [h] | solubility [15] [mg/mL] | AUC (Rattus norvegicus [16]) | Cmax (Rattus norvegicus [17]) | AUC (Rattus norvegicus [18]) [µM·h] | Cmax [19] [nM] | also measured |
| --- | --- | --- | --- | --- | --- | --- | --- | --- | --- | --- | --- | --- | --- | --- | --- | --- | --- | --- | --- | --- | --- |
| CCOc1cc(NC(=O)C2(NC(=O)c3ccc4c(C5CCCC5)c(-c5ncc(Cl)cn5)n(C)c4c3)CCC2)ccc1/C=C/C(=O)OCCN(C)C | 1.47 | > 5 | – | > 5 | 1.5 | – | < 100 | 7.7 | < 100 | 1600 | 10.1 | 1.4 | 0.317 | 1.82 | 6.6 | < 100 | BLD | BLD | – | – | – |
| CCOc1cc(NC(=O)C2(NC(=O)c3ccc4c(C5CCCC5)c(-c5ncc(Cl)cn5)n(C)c4c3)CCC2)ccc1/C=C/C(=O)OC | 1.82 | > 5 | 2.6 | 9.07 | 12.7 | 840 | – | – | – | 5200 | 30.7 | > 5 | 1.63 | 2.5 | 6.87 | – | – | – | 5.7 | 10 | Cmax (Rattus norvegicus [20]): 510 nM; AUC [21]: 0.07 µM·h |
| CCOc1cc(NC(=O)C2(NC(=O)c3ccc4c(C5CCCC5)c(-c5ncc(Cl)cn5)n(C)c4c3)CCC2)ccc1/C=C/C(=O)OCOP(=O)(O)O | 0.083 | – | – | 0.467 | 0.167 | – | – | – | – | – | – | – | 0.15 | 1.3 | – | – | – | – | 14.5 | 50 | Cmax (Rattus norvegicus [20]): 4200 nM; AUC [21]: 0.09 µM·h; solubility [22]: 0.14 mg/mL (≈ 0.186 mM) |

The next lines start with results.

| t1/2 (Intestine) [h] | t1/2 (Plasma [1]) [h] | AUC [2] [µM·h] | t1/2 [3] [h] | t1/2 (Liver microsome [4]) [h] | Cmax [5] [nM] | solubility [6] [mg/mL] | pKa [7] | solubility [8] [mg/mL] | Cmax (Rattus norvegicus [9]) [nM] | AUC (Rattus norvegicus [10]) [µM·h] | t1/2 (Plasma [11]) [h] | t1/2 (Liver microsome [12]) [h] | t1/2 [13] [h] | t1/2 [14] [h] | solubility [15] [mg/mL] | AUC (Rattus norvegicus [16]) | Cmax (Rattus norvegicus [17]) | AUC (Rattus norvegicus [18]) [µM·h] | Cmax [19] [nM] | Compound | also measured |
| --- | --- | --- | --- | --- | --- | --- | --- | --- | --- | --- | --- | --- | --- | --- | --- | --- | --- | --- | --- | --- | --- |
| 3.5 | > 5 | 0.2 | 15.2 | 0.917 | 70 | < 60 | 5.7 | < 30 | 7200 | 35.2 | 1.6 | 0.583 | 0.333 | 4.28 | < 60 | – | – | – | – | CCOc1cc(NC(=O)C2(NC(=O)c3ccc4c(C5CCCC5)c(-c5ncc(Cl)cn5)n(C)c4c3)CCC2)ccc1/C=C/C(=O)OCCN1CCOCC1 | – |
| – | – | – | – | 0.35 | – | < 100 | 6.6 | < 100 | 260 | 1.5 | – | 0.15 | – | – | < 100 | BLD | BLD | – | – | CCOc1cc(NC(=O)C2(NC(=O)c3ccc4c(C5CCCC5)c(-c5ncc(Cl)cn5)n(C)c4c3)CCC2)ccc1/C=C/C(=O)OCC(=O)N1CCN(C)CC1 | – |

— ChEMBL document CHEMBL3352534, “A prodrug strategy for the oral delivery of a poorly soluble HCV NS5B thumb pocket 1 polymerase inhibitor using self-emulsifying drug delivery systems (SEDDS)” (Bioorg Med Chem Lett, 2015)
